ChEMBL document CHEMBL4002570, “Synthesis and cytostatic properties of polyfunctionalized furanoallocolchicinoids” (Eur J Med Chem, 2017)
Active and inactive are the calls of the source.

What was measured:
BXPC-3 = experiment: Cytotoxicity against 2D culture of human BxPC3 cells measured after 72 hrs by MTT assay; format: functional, cell-based; details: BXPC-3, 72 h
Outline: (§1)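 Cells (tumor lines and HaCaT in DMEM with 10% FCS; bone-marrow MSC at passages 2-6) seeded at 3x10⁵ cells/mL 24 h before and allowed to adhere. Compounds dissolved in DMSO (20 mM stock), diluted 20 µM to 0.1 nM, exposed 72 h. MTT added for the last 6 h, formazan dissolved in DMSO, OD read at 540 nm. IC50 taken from titration curves.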

PANC-1 [1] = experiment: Cytotoxicity against 2D culture of human PANC1 cells measured after 72 hrs by MTT assay; format: functional, cell-based; details: PANC-1, 72 h; outline: as §1
COLO357 [2] = experiment: Cytotoxicity against 2D culture of human Colo-357 cells measured after 72 hrs by MTT assay; format: functional, cell-based; details: COLO357, 72 h; outline: as §1
MIA PaCa-2 [3] = experiment: Cytotoxicity against 2D culture of human MIAPaCa2 cells measured after 72 hrs by MTT assay; format: functional, cell-based; details: MIA PaCa-2, 72 h; outline: as §1
A549 = experiment: Cytotoxicity against 2D culture of human A549 cells measured after 72 hrs by MTT assay; format: functional, cell-based; details: A549, 72 h; outline: as §1
[4] = Cytotoxicity against 2D culture of human MSC measured after 72 hrs by MTT assay; format: cell-based; outline: as §1
EA.hy 926 [5] = experiment: Cytotoxicity against 2D culture of human EAhy926 cells measured after 72 hrs by MTT assay; format: cell-based; details: EA.hy 926, 72 h; outline: as §1
HaCaT = experiment: Cytotoxicity against 2D culture of human HaCaT cells measured after 72 hrs by MTT assay; format: cell-based; outline: as §1
EA.hy 926 [6] = experiment: Cytotoxicity against 3D culture of human EAhy926 cells up to 10000 nM measured after 72 hrs by MTT assay; format: cell-based; details: ea.hy 926, 72 h
Outline: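 Spheroids formed on polyHEMA-coated plates before drug addition, then handled like 2D MTT: dilutions from 20 µM to 0.1 nM, 72 h exposure, MTT for the final 6 h, DMSO solubilization, OD at 540 nm. Inhibition index = 1 − OD(exp)/OD(control); IC50 read at the 50% cutoff.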

COLO357 [7] = experiment: Induction of apoptosis in 2D culture of human Colo-357 cells assessed as accumulation at G2/M phase at 1 uM measured after 72 hrs by propidium iodide staining based flow cytometry; format: functional, cell-based
Outline: (§2)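 Cultures (2D or polyHEMA spheroids) exposed to 1 µM for 72 h. Cells trypsinized, washed in ice-cold PBS, fixed in 70% ethanol for 2 h at −20 °C, stained with propidium iodide 50 µg/ml plus […] 10 µg/ml. Flow cytometry with 2000 events. Phase distribution gated on dot plots; apoptotic cells excluded in 3D histograms.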

MIA PaCa-2 [8] = experiment: Induction of apoptosis in 2D culture of human MIAPaCa2 cells assessed as accumulation at G2/M phase at 1 uM measured after 72 hrs by propidium iodide staining based flow cytometry; format: functional, cell-based
COLO357 [9] = experiment: Induction of apoptosis in 3D culture of human Colo-357 cells assessed as accumulation at G2/M phase at 1 uM measured after 72 hrs by propidium iodide staining based flow cytometry; format: functional, cell-based; outline: as §2
MIA PaCa-2 [10] = experiment: Induction of apoptosis in 3D culture of human MIAPaCa2 cells assessed as accumulation at G2/M phase at 1 uM measured after 72 hrs by propidium iodide staining based flow cytometry; format: functional, cell-based; outline: as §2
COLO357 [11] = experiment: Disruption of mitotic spindle in human Colo-357 cells at 1 uM measured after 72 hrs by Hoechst 33342 staining based confocal microscopic analysis; format: functional, cell-based
COLO357 [12] = experiment: Induction of beta-tubulin expression in human Colo-357 cells at 1 uM measured after 24 hrs by Hoechst 33342 staining based confocal microscopic analysis; format: functional, cell-based
Outline: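 Colo-357 in 2D exposed to 1 µM for 24 h, fixed, then stained with anti-β-tubulin antibody (red) and Hoechst 33342. Confocal imaging; mean fluorescence intensity from red pixel counts over several fields; significance taken at p<0.05.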

COLO357 [13] = experiment: Induction of total tubulin expression in 3D culture of human Colo-357 cells measured after 48 hrs by propidium iodide staining based flow cytometry; format: functional, cell-based
Outline: (§3)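 Spheroids on polyHEMA exposed to 1 µM for 48 h, trypsinized, permeabilized, stained with anti-tubulin antibody and phalloidin-AlexaFluor488 for F-actin, and analyzed by flow cytometry.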

COLO357 [14] = experiment: Induction of beta-tubulin expression in human Colo-357 cells assessed as mean fluorescence intensity at 1 uM measured after 24 hrs by Hoechst 33342 staining based confocal microscopic analysis (reference value: 52 +/- 12); format: functional
COLO357 [15] = experiment: Induction of F-actin expression in 3D culture of human Colo-357 cells at 1 uM measured after 48 hrs by propidium staining based flow cytometry; format: functional, cell-based; outline: as §3
MIA PaCa-2 [16] = experiment: Induction of F-actin expression in 3d culture of human MIAPaCa2 cells at 1 uM measured after 48 hrs by propidium staining based flow cytometry; format: functional, cell-based; outline: as §3
COLO357 [17] = experiment: Induction of mitochondrial membrane hyperpolarization in 3D culture of human Colo-357 cells at 1 uM measured after 48 hrs by DiOC6 dye based flow cytometry; format: functional, cell-based
Outline: (§4)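 Spheroids on polyHEMA exposed to 1 µM for 48 h, trypsinized. Live cells stained for 1 h with DiOC₆ (mitochondrial potential), LysoTrackerRed (lysosomal potential) or propidium iodide (membrane permeability), then analyzed by flow cytometry.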

MIA PaCa-2 [18] = experiment: Induction of mitochondrial membrane hyperpolarization in 3D culture of human MIAPaCa2 cells at 1 uM measured after 48 hrs by DiOC6 dye based flow cytometry; format: functional, cell-based; outline: as §4
COLO357 [19] = experiment: Induction of lysosomal membrane hyperpolarization in 3D culture of human Colo-357 cells at 1 uM measured after 48 hrs by LysoTrackRed dye based flow cytometry; format: functional, cell-based; outline: as §4
MIA PaCa-2 [20] = experiment: Induction of lysosomal membrane hyperpolarization in 3D culture of human MIAPaCa2 cells at 1 uM measured after 48 hrs by LysoTrackRed dye based flow cytometry; format: functional, cell-based; outline: as §4
COLO357 [21] = experiment: Induction of cell membrane permeability in 3D culture of human Colo-357 cells at 1 uM measured after 48 hrs by propidium iodide staining based flow cytometry; format: functional; outline: as §4
MIA PaCa-2 [22] = experiment: Induction of cell membrane permeability in 3D culture of human MIAPaCa2 cells at 1 uM measured after 48 hrs by propidium iodide staining based flow cytometry; format: functional; outline: as §4
PANC-1 [23] = experiment: Disruption of preformed spheroids in human PANC1 cells at 1 uM measured after 48 hrs by propidium staining based flow cytometry; format: functional, cell-based
MIA PaCa-2 [24] = experiment: Disruption of preformed spheroids in human MIAPaCa2 cells at 1 uM measured after 48 hrs by propidium staining based flow cytometry; format: functional, cell-based
COLO357 [25] = experiment: Disruption of preformed spheroids in human Colo-357 cells at 1 uM measured after 48 hrs by propidium staining based flow cytometry; format: functional, cell-based

Structure (SMILES) | IC50 (BXPC-3) [nM] | IC50 (PANC-1 [1]) [nM] | IC50 (COLO357 [2]) [nM] | IC50 (MIA PaCa-2 [3]) [nM] | IC50 (A549) [nM] | IC50 [4] [nM] | IC50 (EA.hy 926 [5]) [nM] | IC50 (HaCaT) [nM] | Activity (EA.hy 926 [6]) | Activity (COLO357 [7]) | Activity (MIA PaCa-2 [8]) | Activity (COLO357 [9]) | Activity (MIA PaCa-2 [10]) | Activity (COLO357 [11]) | Activity (COLO357 [12]) | Activity (COLO357 [13]) | Flu intensity (COLO357 [14]) | Activity (COLO357 [15]) | Activity (MIA PaCa-2 [16]) | Activity (COLO357 [17]) | further results
COc1cc2c(c(OC)c1OC)-c1ccc(OC)c(=O)cc1[C@@H](NC(C)=O)CC2 [COLCHICINE] | 80 | 80 | 160 | 160 | 400 | > 800 | > 800 | 80 | Non-Toxic | Active | Active | Active | Active | Active | Active | Active | 74 | inactive | Active | Active | Activity (MIA PaCa-2 [18]): Active; Activity (COLO357 [19]): Active; Activity (MIA PaCa-2 [20]): Active; Activity (COLO357 [21]): Active; Activity (MIA PaCa-2 [22]): Active; Activity (PANC-1 [23]): Active; Activity (MIA PaCa-2 [24]): Active; Activity (COLO357 [25]): Active
COc1cc2c(c(OC)c1OC)-c1cc3cc(CO)oc3cc1C(=O)CC2 | 16 | 16 | 16 | 64 | 16 | > 800 | > 800 | 16 | Non-Toxic | Active | Active | Active | Active | Active | Active | Active | 73 | inactive | Active | Active | Activity (MIA PaCa-2 [18]): Active; Activity (COLO357 [19]): Active; Activity (MIA PaCa-2 [20]): Active; Activity (COLO357 [21]): Active; Activity (MIA PaCa-2 [22]): Active; Activity (PANC-1 [23]): Active; Activity (MIA PaCa-2 [24]): Active; Activity (COLO357 [25]): Active
COc1cc2c(c(OC)c1OC)-c1cc3cc(CCO)oc3cc1C(=O)CC2 | 400 | 400 | > 400 | > 400 | 400 |  |  |  |  |  |  |  |  |  |  |  |  |  |  |  | 
COc1cc2c(c(OC)c1OC)-c1cc3cc(CCO)oc3cc1C(O)CC2 (centres undefined) | 400 | 400 | > 400 | > 400 | 400 |  |  |  |  |  |  |  |  |  |  |  |  |  |  |  | 
COc1cc2c(c(OC)c1OC)-c1cc3cc(CO)oc3cc1C(O)CC2 (centres undefined) | 16 | 16 | 16 | 16 | 16 | > 800 | > 800 | 16 | Non-Toxic | Active | Active | Active | Active | Active | Active | Active | 110 | Active | Active | Active | Activity (MIA PaCa-2 [18]): Active; Activity (COLO357 [19]): Active; Activity (MIA PaCa-2 [20]): Active; Activity (COLO357 [21]): Active; Activity (MIA PaCa-2 [22]): Active; Activity (PANC-1 [23]): Active; Activity (MIA PaCa-2 [24]): Active; Activity (COLO357 [25]): Active
COc1cc2c(c(OC)c1OC)-c1cc3cc(C(C)O)oc3cc1C(O)CC2 (centres undefined) | 30 | 30 | 64 | 64 | 80 |  |  |  |  |  |  |  |  |  |  |  |  |  |  |  | 
COc1cc2c(c(OC)c1OC)-c1cc3cc(COC(C)=O)oc3cc1C(=O)CC2 | 16 | 16 | 16 | 16 | 80 |  |  |  |  |  |  |  |  |  |  |  |  |  |  |  | 
COc1cc2c(c(OC)c1OC)-c1cc3cc(C(C)O)oc3cc1C(=O)CC2 (centres undefined) | 80 | 70 | 100 | > 100 | 40 |  |  |  |  |  |  |  |  |  |  |  |  |  |  |  | 
